Measurements as given in ChEMBL document CHEMBL5357024, “MDM2 Antagonist Idasanutlin Reduces HDAC1/2 Abundance and Corepressor Partners but Not HDAC3” (ACS Med Chem Lett, 2024).
The source made the active and inactive calls. The rule behind the calls is not given here.

Tests used:
Type in all cases: cell-based
[1] = target: T1, Paired amphipathic helix protein Sin3a (Homo sapiens) (UniProt Q96ST3); assay: Induction of SIN3A degradation in human HCT-116 cells assessed as reduction in SIN3A abundance by measuring remaining activity at 0.1 uM measured after 24 hrs by Western blot analysis (reference value: 100%)
T1 sequence (whole entry): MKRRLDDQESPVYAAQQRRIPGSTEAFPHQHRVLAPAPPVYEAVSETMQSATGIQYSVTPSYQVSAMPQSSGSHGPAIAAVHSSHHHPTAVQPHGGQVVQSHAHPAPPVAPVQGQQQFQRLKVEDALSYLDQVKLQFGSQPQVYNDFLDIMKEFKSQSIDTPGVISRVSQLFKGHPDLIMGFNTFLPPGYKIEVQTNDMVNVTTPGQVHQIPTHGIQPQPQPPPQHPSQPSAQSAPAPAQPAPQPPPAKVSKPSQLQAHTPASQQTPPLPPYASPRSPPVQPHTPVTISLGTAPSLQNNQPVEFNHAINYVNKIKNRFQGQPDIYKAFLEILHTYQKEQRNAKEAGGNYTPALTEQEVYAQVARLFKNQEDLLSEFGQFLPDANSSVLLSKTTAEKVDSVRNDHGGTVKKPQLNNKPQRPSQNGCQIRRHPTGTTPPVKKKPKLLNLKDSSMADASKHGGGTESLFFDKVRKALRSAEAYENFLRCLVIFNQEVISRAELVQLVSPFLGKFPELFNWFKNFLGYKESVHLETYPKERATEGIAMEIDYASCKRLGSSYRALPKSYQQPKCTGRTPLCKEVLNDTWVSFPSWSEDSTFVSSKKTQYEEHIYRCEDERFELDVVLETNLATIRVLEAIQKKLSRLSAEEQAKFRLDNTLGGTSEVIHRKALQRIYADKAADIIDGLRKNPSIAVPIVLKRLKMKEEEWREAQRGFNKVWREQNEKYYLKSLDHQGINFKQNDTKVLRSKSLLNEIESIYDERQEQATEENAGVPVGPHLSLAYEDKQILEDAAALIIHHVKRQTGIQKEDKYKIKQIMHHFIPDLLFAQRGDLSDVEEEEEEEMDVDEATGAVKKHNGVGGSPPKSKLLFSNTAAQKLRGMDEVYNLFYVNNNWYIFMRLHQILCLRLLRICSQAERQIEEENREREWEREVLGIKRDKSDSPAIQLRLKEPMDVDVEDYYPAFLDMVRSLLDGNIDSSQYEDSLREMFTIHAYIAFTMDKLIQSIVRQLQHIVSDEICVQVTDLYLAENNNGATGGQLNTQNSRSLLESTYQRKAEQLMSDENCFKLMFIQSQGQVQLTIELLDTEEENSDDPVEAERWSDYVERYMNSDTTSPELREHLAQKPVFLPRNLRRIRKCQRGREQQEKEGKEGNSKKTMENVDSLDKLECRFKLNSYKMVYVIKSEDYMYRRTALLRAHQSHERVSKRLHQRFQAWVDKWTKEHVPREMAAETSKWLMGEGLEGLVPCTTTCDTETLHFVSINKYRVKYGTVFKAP
How it was run: (§1)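 HCT116 cells seeded in six-well plates for 24 h, then exposed 24 h to compound (0.01–10 μM) or DMSO in fresh medium. Lysis in Tris-HCl/NaCl/NP-40/Triton X-100 with protease inhibitor. Bradford-normalised 30 μg protein per lane. Quantitative Western blot used specific HDAC1, HDAC2, HDAC3, LSD1 or Sin3a antibodies with IRDye secondaries. Abundance compared with DMSO, n = 2 replicates.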

[2] = target: T2, E3 ubiquitin-protein ligase Mdm2/Histone deacetylase 1 (Homo sapiens) (UniProt Q00987+Q13547); assay: PROTAC activity at MDM2/HDAC1 in human HCT-116 cells assessed as decrease in HDAC1 abundance by measuring remaining activity at 0.01 uM measured after 24 hrs by Western blot analysis (reference value: 100%); how it was run: as §1
[3] = target: T2, E3 ubiquitin-protein ligase Mdm2/Histone deacetylase 1 (Homo sapiens); assay: PROTAC activity at MDM2/HDAC1 in human HCT-116 cells assessed as decrease in HDAC1 abundance by measuring remaining activity at 0.5 uM measured after 24 hrs by Western blot analysis (reference value: 100%); how it was run: as §1
[4] = target: T1, Paired amphipathic helix protein Sin3a (Homo sapiens); assay: Induction of SIN3A degradation in human HCT-116 cells assessed as reduction in SIN3A abundance by measuring remaining activity at 5 uM measured after 24 hrs by Western blot analysis (reference value: 100%); how it was run: as §1
[5] = target: T3, E3 ubiquitin-protein ligase Mdm2/Histone deacetylase 3 (Homo sapiens) (UniProt Q00987+O15379); assay: PROTAC activity at MDM2/HDAC3 in human HCT-116 cells assessed as reduction in HDAC3 abundance by measuring remaining activity at 2.5 uM measured after 24 hrs by Western blot analysis
How it was run: (§2)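 HCT116 cells in DMEM with 10% FBS and glutamine/penicillin/streptomycin at 37 °C, 5% CO2. Seeded 4 × 10^5 cells/well, after 24 h treated 24 h with DMSO or compound in fresh medium. Lysed in Tris-HCl/NaCl/NP-40/Triton X-100 buffer with protease inhibitor, Bradford-quantified, 30 μg protein per lane. Quantitative Western blot with specific HDAC1/2/3 antibodies, IRDye secondaries, infrared imaging, versus DMSO. n = 2 replicates.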

[6] = target: T3, E3 ubiquitin-protein ligase Mdm2/Histone deacetylase 3 (Homo sapiens); assay: PROTAC activity at MDM2/HDAC3 in human HCT-116 cells assessed as induction of HDAC3 degradation at 0.01 to 10 uM by Western blot analysis; conditions: dose 0.01-10 µM
[7] = target: T4, E3 ubiquitin-protein ligase Mdm2/Histone deacetylase 2 (Homo sapiens) (UniProt Q00987+Q92769); assay: PROTAC activity at MDM2/HDAC2 in human HCT-116 cells assessed as decrease in HDAC2 abundance by measuring remaining activity at 0.1 uM measured after 24 hrs by Western blot analysis (reference value: 100%); how it was run: as §1
[8] = target: Lysine-specific histone demethylase 1A (Homo sapiens) (UniProt O60341); assay: Induction of LSD1 degradation in human HCT-116 cells assessed as reduction in LSD1 abundance by measuring remaining activity at 0.5 uM measured after 24 hrs by Western blot analysis (reference value: 100%); how it was run: as §1
[9] = target: T3, E3 ubiquitin-protein ligase Mdm2/Histone deacetylase 3 (Homo sapiens); assay: PROTAC activity at MDM2/HDAC3 in human HCT-116 cells assessed as reduction in HDAC3 abundance by measuring remaining activity at 0.1 uM measured after 24 hrs by Western blot analysis (reference value: 100%); how it was run: as §2
[10] = target: T4, E3 ubiquitin-protein ligase Mdm2/Histone deacetylase 2 (Homo sapiens); assay: PROTAC activity at MDM2/HDAC2 in human HCT-116 cells assessed as decrease in HDAC2 abundance by measuring remaining activity at 0.01 uM measured after 24 hrs by Western blot analysis (reference value: 100%); how it was run: as §1
[11] = target: T4, E3 ubiquitin-protein ligase Mdm2/Histone deacetylase 2 (Homo sapiens); assay: PROTAC activity at MDM2/HDAC2 in human HCT-116 cells assessed as decrease in HDAC2 abundance by measuring remaining activity at 5 uM measured after 24 hrs by Western blot analysis (reference value: 100%); how it was run: as §1
[12] = target: T2, E3 ubiquitin-protein ligase Mdm2/Histone deacetylase 1 (Homo sapiens); assay: PROTAC activity at MDM2/HDAC1 in human HCT-116 cells assessed as decrease in HDAC1 abundance by measuring remaining activity at 2.5 uM measured after 24 hrs by Western blot analysis (reference value: 100%); how it was run: as §1

T2 sequence (Q00987 whole entry, looked up): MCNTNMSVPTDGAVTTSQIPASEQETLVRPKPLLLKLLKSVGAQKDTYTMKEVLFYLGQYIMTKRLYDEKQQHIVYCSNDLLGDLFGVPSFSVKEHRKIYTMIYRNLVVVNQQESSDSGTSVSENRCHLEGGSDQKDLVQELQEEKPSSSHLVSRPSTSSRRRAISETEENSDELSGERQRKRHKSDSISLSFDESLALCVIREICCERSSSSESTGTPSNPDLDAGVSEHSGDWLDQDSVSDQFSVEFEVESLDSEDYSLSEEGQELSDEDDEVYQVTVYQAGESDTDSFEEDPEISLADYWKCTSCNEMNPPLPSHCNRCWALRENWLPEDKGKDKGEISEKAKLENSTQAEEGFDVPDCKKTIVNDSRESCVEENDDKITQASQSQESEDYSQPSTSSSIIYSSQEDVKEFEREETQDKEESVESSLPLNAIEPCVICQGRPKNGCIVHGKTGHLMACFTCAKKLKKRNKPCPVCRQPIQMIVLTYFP
T2 sequence (Q13547 whole entry, looked up): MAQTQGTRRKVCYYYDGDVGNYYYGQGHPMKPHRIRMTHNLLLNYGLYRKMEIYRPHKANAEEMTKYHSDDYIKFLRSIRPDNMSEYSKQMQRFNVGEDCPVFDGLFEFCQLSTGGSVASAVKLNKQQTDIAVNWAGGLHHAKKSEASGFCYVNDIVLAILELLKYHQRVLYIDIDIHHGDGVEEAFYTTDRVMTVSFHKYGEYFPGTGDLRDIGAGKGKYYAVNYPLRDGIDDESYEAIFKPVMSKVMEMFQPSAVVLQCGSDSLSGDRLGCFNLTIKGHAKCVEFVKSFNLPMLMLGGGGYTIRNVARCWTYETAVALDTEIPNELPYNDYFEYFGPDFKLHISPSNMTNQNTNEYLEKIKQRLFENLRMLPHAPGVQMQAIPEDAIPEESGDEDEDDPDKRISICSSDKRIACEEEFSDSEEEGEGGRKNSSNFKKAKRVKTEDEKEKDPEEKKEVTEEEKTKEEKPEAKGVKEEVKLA
T4 sequence (Q00987 whole entry, looked up): as the sequence (Q00987 whole entry, looked up) above
T4 sequence (Q92769 whole entry, looked up): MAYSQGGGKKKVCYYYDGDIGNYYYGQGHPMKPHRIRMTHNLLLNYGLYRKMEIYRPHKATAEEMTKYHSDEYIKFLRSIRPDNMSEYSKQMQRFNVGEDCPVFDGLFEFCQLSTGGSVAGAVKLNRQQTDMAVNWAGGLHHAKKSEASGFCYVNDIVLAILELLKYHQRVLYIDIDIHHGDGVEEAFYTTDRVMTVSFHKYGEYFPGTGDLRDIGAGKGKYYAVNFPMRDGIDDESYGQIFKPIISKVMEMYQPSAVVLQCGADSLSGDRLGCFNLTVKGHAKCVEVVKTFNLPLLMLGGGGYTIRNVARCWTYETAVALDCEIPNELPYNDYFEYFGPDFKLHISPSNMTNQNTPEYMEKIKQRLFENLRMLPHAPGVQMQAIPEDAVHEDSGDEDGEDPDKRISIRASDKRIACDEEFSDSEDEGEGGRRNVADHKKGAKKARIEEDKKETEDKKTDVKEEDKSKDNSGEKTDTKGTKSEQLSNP
T3 sequence (O15379 whole entry, looked up): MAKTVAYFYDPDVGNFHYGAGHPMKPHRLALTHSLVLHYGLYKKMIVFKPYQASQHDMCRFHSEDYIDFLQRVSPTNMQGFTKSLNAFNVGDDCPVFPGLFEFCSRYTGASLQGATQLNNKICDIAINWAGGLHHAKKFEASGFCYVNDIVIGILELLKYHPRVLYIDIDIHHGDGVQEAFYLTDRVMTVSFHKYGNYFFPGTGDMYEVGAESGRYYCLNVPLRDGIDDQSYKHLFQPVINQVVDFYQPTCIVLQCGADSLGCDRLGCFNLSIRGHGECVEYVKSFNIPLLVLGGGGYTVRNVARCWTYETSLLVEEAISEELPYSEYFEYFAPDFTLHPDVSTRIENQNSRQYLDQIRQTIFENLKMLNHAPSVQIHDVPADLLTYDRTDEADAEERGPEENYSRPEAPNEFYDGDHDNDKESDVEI
T3 sequence (Q00987 whole entry, looked up): as the sequence (Q00987 whole entry, looked up) above

Activity [1]: 99%
Activity [2]: 108%
Activity [3]: 67%
Activity [4]: 53%
Activity [5]: 112%
Activity [6]: inactive
Activity [7]: 92%
Activity [8]: 86%
Activity [9]: 103%
Activity [10]: 97%
Activity [11]: 69%
Activity [12]: 39%
SMILES: COc1cc(C(=O)NCCOCCOCCOCCOCCC(=O)Nc2ccc(C(=O)Nc3ccccc3N)cc2)ccc1NC(=O)[C@@H]1N[C@@H](CC(C)(C)C)[C@](C#N)(c2ccc(Cl)cc2F)[C@H]1c1cccc(Cl)c1F
